{"source": "ChEMBL document CHEMBL5724801", "about": "“EUbOPEN Chemogenomics Library - Multiplex” (2024)", "system": "Fibroblast", "assay": "Multiplex assay against human fibroblast", "assay_type": "toxicity, cell-based", "summary_of_the_method": "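Cells stained live at seeding with Hoechst33342, BioTracker Green Microtubule Cytoskeleton Dye, MitoTracker Red and Annexin V Alexa Fluor 680 were imaged on a CQ1 microscope at 37°C and 5% CO2 after compound addition. Their classification by CellPathfinder machine-learning gating ran from Hoechst high-intensity objects versus normal cells, to healthy, pyknosed or fragmented nuclei among normal cells, to mitotic or apoptotic among pyknosed cells. Tubulin, mitochondrial-mass and membrane-permeability phenotypes are per cents of healthy-nucleus cells.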", "key": {"[1]": {"conditions": "12 h, 1 µM, compound concentration 1 uM"}, "[2]": {"conditions": "12 h, 10 µM, compound concentration 10 uM"}, "[3]": {"conditions": "24 h, 1 µM, compound concentration 1 uM"}, "[4]": {"conditions": "24 h, 10 µM, compound concentration 10 uM"}, "[5]": {"conditions": "48 h, 1 µM, compound concentration 1 uM"}, "[6]": {"conditions": "48 h, 10 µM, compound concentration 10 uM"}}, "note": "Values joined by “and” are separate entries in the source; they are usually repeats but may differ in a detail not shown here. Equal values may be shown once."}
{"smiles": "O=C(NCC(=O)N1CC[C@H](N[C@H]2CC[C@@](O)(c3ccc(-c4ncccn4)cn3)CC2)C1)c1cccc(C(F)(F)F)c1", "note": "[PF-4136309]", "values": [{"measurement": "Population Apoptotic (%)", "setting": "[1]", "result": "53% and 22%"}, {"measurement": "Population Fragmented Nuclei (%)", "setting": "[1]", "result": "13% and 25%"}, {"measurement": "Population Healthy Nuclei (%)", "setting": "[1]", "result": "63% and 52%"}, {"measurement": "Population Hoechst High Intensity Objects (%)", "setting": "[1]", "result": "2% and 5%"}, {"measurement": "Population Mitochondria Different-Phenotype (%)", "setting": "[1]", "result": "4% and 7%"}, {"measurement": "Population Mitotic Cells (%)", "setting": "[1]", "result": "46% and 77%"}, {"measurement": "Population Normal (%)", "setting": "[1]", "result": "97% and 94%"}, {"measurement": "Population Pyknosed Nuclei (%)", "setting": "[1]", "result": "23% and 21%"}, {"measurement": "Population Tubulin-Different-Phenotype (%)", "setting": "[1]", "result": "28% and 60%"}, {"measurement": "Total Cell Count", "setting": "[1]", "result": "142 and 152"}, {"measurement": "Population Apoptotic (%)", "setting": "[2]", "result": "60% and 25%"}, {"measurement": "Population Fragmented Nuclei (%)", "setting": "[2]", "result": "18% and 24%"}, {"measurement": "Population Healthy Nuclei (%)", "setting": "[2]", "result": "69% and 52%"}, {"measurement": "Population Hoechst High Intensity Objects (%)", "setting": "[2]", "result": "2% and 5%"}, {"measurement": "Population Membrane Permeable-Phenotype (%)", "setting": "[2]", "result": "0% and 4%"}, {"measurement": "Population Mitochondria Different-Phenotype (%)", "setting": "[2]", "result": "11% and 6%"}, {"measurement": "Population Mitotic Cells (%)", "setting": "[2]", "result": "40% and 75%"}, {"measurement": "Population Normal (%)", "setting": "[2]", "result": "97% and 94%"}, {"measurement": "Population Pyknosed Nuclei (%)", "setting": "[2]", "result": "12% and 23%"}, {"measurement": "Population Tubulin-Different-Phenotype (%)", "setting": "[2]", "result": "46% and 44%"}, {"measurement": "Total Cell Count", "setting": "[2]", "result": "210 and 128"}, {"measurement": "Population Apoptotic (%)", "setting": "[3]", "result": "61% and 45%"}, {"measurement": "Population Fragmented Nuclei (%)", "setting": "[3]", "result": "14% and 33%"}, {"measurement": "Population Healthy Nuclei (%)", "setting": "[3]", "result": "60% and 52%"}, {"measurement": "Population Hoechst High Intensity Objects (%)", "setting": "[3]", "result": "2% and 4%"}, {"measurement": "Population Mitochondria Different-Phenotype (%)", "setting": "[3]", "result": "4% and 1%"}, {"measurement": "Population Mitotic Cells (%)", "setting": "[3]", "result": "38% and 55%"}, {"measurement": "Population Normal (%)", "setting": "[3]", "result": "97% and 95%"}, {"measurement": "Population Pyknosed Nuclei (%)", "setting": "[3]", "result": "25% and 14%"}, {"measurement": "Population Tubulin-Different-Phenotype (%)", "setting": "[3]", "result": "32% and 52%"}, {"measurement": "Total Cell Count", "setting": "[3]", "result": "139 and 148"}, {"measurement": "Population Apoptotic (%)", "setting": "[4]", "result": "36% and 30%"}, {"measurement": "Population Fragmented Nuclei (%)", "setting": "[4]", "result": "15% and 29%"}, {"measurement": "Population Healthy Nuclei (%)", "setting": "[4]", "result": "72% and 48%"}, {"measurement": "Population Hoechst High Intensity Objects (%)", "setting": "[4]", "result": "3% and 2%"}, {"measurement": "Population Membrane Permeable-Phenotype (%)", "setting": "[4]", "result": "0% and 6%"}, {"measurement": "Population Mitochondria Different-Phenotype (%)", "setting": "[4]", "result": "10% and 4%"}, {"measurement": "Population Mitotic Cells (%)", "setting": "[4]", "result": "63% and 70%"}, {"measurement": "Population Normal (%)", "setting": "[4]", "result": "96% and 97%"}, {"measurement": "Population Pyknosed Nuclei (%)", "setting": "[4]", "result": "11% and 22%"}, {"measurement": "Population Tubulin-Different-Phenotype (%)", "setting": "[4]", "result": "34% and 52%"}, {"measurement": "Total Cell Count", "setting": "[4]", "result": "203 and 139"}, {"measurement": "Population Apoptotic (%)", "setting": "[5]", "result": "58% and 50%"}, {"measurement": "Population Fragmented Nuclei (%)", "setting": "[5]", "result": "26% and 36%"}, {"measurement": "Population Healthy Nuclei (%)", "setting": "[5]", "result": 49, "unit": "%"}, {"measurement": "Population Hoechst High Intensity Objects (%)", "setting": "[5]", "result": "2% and 4%"}, {"measurement": "Population Membrane Permeable-Phenotype (%)", "setting": "[5]", "result": "2% and 7%"}, {"measurement": "Population Mitochondria Different-Phenotype (%)", "setting": "[5]", "result": "2% and 4%"}, {"measurement": "Population Mitotic Cells (%)", "setting": "[5]", "result": "41% and 50%"}, {"measurement": "Population Normal (%)", "setting": "[5]", "result": "97% and 95%"}, {"measurement": "Population Pyknosed Nuclei (%)", "setting": "[5]", "result": "24% and 13%"}, {"measurement": "Population Tubulin-Different-Phenotype (%)", "setting": "[5]", "result": "27% and 46%"}, {"measurement": "Total Cell Count", "setting": "[5]", "result": "149 and 137"}, {"measurement": "Population Apoptotic (%)", "setting": "[6]", "result": "47% and 63%"}, {"measurement": "Population Fragmented Nuclei (%)", "setting": "[6]", "result": "18% and 31%"}, {"measurement": "Population Healthy Nuclei (%)", "setting": "[6]", "result": "72% and 52%"}, {"measurement": "Population Hoechst High Intensity Objects (%)", "setting": "[6]", "result": 6, "unit": "%"}, {"measurement": "Population Membrane Permeable-Phenotype (%)", "setting": "[6]", "result": "0% and 6%"}, {"measurement": "Population Mitochondria Different-Phenotype (%)", "setting": "[6]", "result": "15% and 6%"}, {"measurement": "Population Mitotic Cells (%)", "setting": "[6]", "result": "52% and 36%"}, {"measurement": "Population Normal (%)", "setting": "[6]", "result": 93, "unit": "%"}, {"measurement": "Population Pyknosed Nuclei (%)", "setting": "[6]", "result": "9% and 15%"}, {"measurement": "Population Tubulin-Different-Phenotype (%)", "setting": "[6]", "result": "47% and 54%"}, {"measurement": "Total Cell Count", "setting": "[6]", "result": "195 and 129"}]}
